Reference: BindingDB's records for doi:10.1021/jm960325j (Universit&#224, 1996)

The compounds below were run against Translocator protein (Rattus norvegicus, UniProt P16257) (assay: Binding affinity against peripheral benzodiazepine receptor( PBR).).
In short: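 Rat cerebral cortex membranes washed repeatedly at 50000g in 50 mM phosphate pH 7.4, 2.3 mg tissue per sample. Filtration, scintillation counting. IC50 by log-probit analysis over six concentrations in duplicate, means of three experiments. Maximal concentration 1000 nM.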

Translocator protein, sequence (P16257 whole entry, looked up): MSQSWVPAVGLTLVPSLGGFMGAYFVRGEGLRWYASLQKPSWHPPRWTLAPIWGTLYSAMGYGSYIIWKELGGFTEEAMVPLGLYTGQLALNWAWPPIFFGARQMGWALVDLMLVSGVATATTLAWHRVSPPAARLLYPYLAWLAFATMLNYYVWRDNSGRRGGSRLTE

Row | IC50 | SMILES
1 | > 1000 nM | CCCCCCN(CCCCCC)C(=O)Cc1c2[nH]c3ccccc3cc-2c(=O)n1-c1ccc(Cl)cc1 [2-[2-(4-Chloro-phenyl)-1-oxo-2,3-dihydro-1H-pyrrolo[3,4-b]quinolin-3-yl]-N,N-dihexyl-acetamide]
2 | > 1000 nM | CCCN(CCC)C(=O)Cc1c2[nH]c3ccccc3cc-2c(=O)n1-c1ccc(Cl)cc1 [2-[2-(4-Chloro-phenyl)-1-oxo-2,3-dihydro-1H-pyrrolo[3,4-b]quinolin-3-yl]-N,N-dipropyl-acetamide]
3 | > 1000 nM | CCCN(CCC)C(=O)Cc1c2[nH]cccc-2c(=O)n1-c1ccc(Cl)cc1 [2-[6-(4-Chloro-phenyl)-5-oxo-6,7-dihydro-5H-pyrrolo[3,4-b]pyridin-7-yl]-N,N-dipropyl-acetamide]
4 | > 1000 nM | O=c1c2ccc[nH]c-2cn1-c1ccc(Cl)cc1 [6-(4-Chloro-phenyl)-6,7-dihydro-pyrrolo[3,4-b]pyridin-5-one]
